ChEMBL document CHEMBL1153089, “Synthesis, antibacterial activities and molecular docking studies of peptide and Schiff bases as targeted antibiotics” (Bioorg Med Chem, 2009)
Values after ≈ are worked out from the molar mass of the structure shown.

Columns and labels:
[1] = target: T1, 3-oxoacyl-[acyl-carrier-protein] synthase 3 (Escherichia coli, UniProt C3TDZ2); assay: Inhibition of Escherichia coli Beta-ketoacyl-ACP synthase III expressed in Escherichia coli BL21 (DE3) by liquid scintillation counting
T1 sequence (C3TDZ2 whole entry): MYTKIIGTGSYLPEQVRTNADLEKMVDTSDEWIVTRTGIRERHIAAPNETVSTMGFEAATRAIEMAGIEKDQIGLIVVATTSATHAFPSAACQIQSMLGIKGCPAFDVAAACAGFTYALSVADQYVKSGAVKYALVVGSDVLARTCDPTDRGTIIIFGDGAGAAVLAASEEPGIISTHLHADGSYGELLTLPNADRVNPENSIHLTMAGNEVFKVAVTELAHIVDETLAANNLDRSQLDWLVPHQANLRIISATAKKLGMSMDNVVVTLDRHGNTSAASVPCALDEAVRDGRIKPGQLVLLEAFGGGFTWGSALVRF
Procedure, shortened: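 His-tagged E. coli KAS III from pET30 in BL21(DE3), purified on Ni-NTA and stored in 20 mM Tris pH 7.6, 100 mM NaCl, 1 mM DTT, 20% glycerol. The radiometric assay precipitated product with ice-cold 10% TCA and redissolved it in 0.5 M NaOH. ³H incorporation was counted by liquid scintillation. Inhibitors were added from DMSO stock, with final DMSO ≤2%. IC50 was determined.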

Staphylococcus aureus = assay: Antimicrobial activity against Staphylococcus aureus ATCC 6538 after 24 hrs by MTT assay; type: functional; settings: ATCC 6538, 24 h
Procedure, shortened: (§1)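 MIC by broth microdilution in Mueller–Hinton medium. Compounds were serially diluted in DMSO in the medium. Inoculum was about 10⁵ cfu/mL. Plates were incubated at 37 °C for 24 h. MIC was read visually with MTT colorimetric staining.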

Bacillus subtilis = assay: Antimicrobial activity against Bacillus subtilis ATCC 6633 after 24 hrs by MTT assay; type: functional; settings: ATCC 6633, 24 h; procedure, shortened: as §1
Pseudomonas aeruginosa = assay: Antimicrobial activity against Pseudomonas aeruginosa ATCC 13525 after 24 hrs by MTT assay; type: functional; settings: ATCC 13525, 24 h; procedure, shortened: as §1
Escherichia coli = assay: Antimicrobial activity against Escherichia coli ATCC 35218 after 24 hrs by MTT assay; type: functional; settings: ATCC 35218, 24 h; procedure, shortened: as §1

Structure (SMILES)	IC50 [1] [µM]	MIC (Staphylococcus aureus) [µg/mL]	MIC (Bacillus subtilis) [µg/mL]	MIC (Pseudomonas aeruginosa) [µg/mL]	MIC (Escherichia coli) [µg/mL]
Oc1ccccc1/C=N/CCCCCC/N=C/c1ccccc1O	44.6				
O=C(NCCCCCCNC(=O)c1ccccc1O)c1ccccc1O	> 140				
O=C(NCCCNC(=O)c1ccccc1O)c1ccccc1O	41.8				
O=C(NCC/N=C/c1cc(Cl)cc(Cl)c1O)c1ccccc1O	7.08	> 50	3.13 (≈ 8.86 µM)	> 50	1.56 (≈ 4.42 µM)
Oc1ccccc1/C=N/CCC/N=C/c1ccccc1O	43.4				
O=C(NCCCCNC(=O)c1ccccc1O)c1ccccc1O	38.3				
Oc1ccccc1/C=N/CCCC/N=C/c1ccccc1O	44				
O=C(NCCCCCC/N=C/c1cc(Cl)cc(Cl)c1O)c1ccccc1O	> 122				
O=C(NCC/N=C/c1cc(Br)cc(Br)c1O)c1ccccc1O	1.22	12.5 (≈ 28.3 µM)	1.56 (≈ 3.53 µM)	12.5 (≈ 28.3 µM)	6.25 (≈ 14.1 µM)
O=C(NCC/N=C/c1cc(I)cc(I)c1O)c1ccccc1O	23.7				
O=C(NCCC/N=C/c1c(O)ccc2ccccc12)c1ccccc1O	8.61	25 (≈ 71.8 µM)	25 (≈ 71.8 µM)	12.5 (≈ 35.9 µM)	> 50
Oc1ccccc1/C=N/CC/N=C/c1ccccc1O	> 186				
O=C(NCCCCCC/N=C/c1cc(Br)cc(Br)c1O)c1ccccc1O	12.5				
O=C(NCCCCCC/N=C/c1cc(I)cc(I)c1O)c1ccccc1O	25.8				
O=C(NCCCCCC/N=C/c1c(O)ccc2ccccc12)c1ccccc1O	> 128				
O=C(NCCC/N=C/c1cc(Cl)cc(Cl)c1O)c1ccccc1O	7.49				
O=C(NCCC/N=C/c1cc(Br)cc(Br)c1O)c1ccccc1O	13.8				
O=C(NCC/N=C/c1ccccc1O)c1ccccc1O	25.5				
O=C(NCC/N=C/c1c(O)ccc2ccccc12)c1ccccc1O	29.2				
O=C(NCCNC(=O)c1ccccc1O)c1ccccc1O	55				
O=C(NCCC/N=C/c1cc(I)cc(I)c1O)c1ccccc1O	23.5				
O=C(NCCCC/N=C/c1cc(Cl)cc(Cl)c1O)c1ccccc1O	7.74				
O=C(NCCCC/N=C/c1cc(Br)cc(Br)c1O)c1ccccc1O	6.61				
O=C(NCCCC/N=C/c1c(O)ccc2ccccc12)c1ccccc1O	8.55				

The next lines start with the values.

IC50 [1] [µM]	MIC (Staphylococcus aureus) [µg/mL]	MIC (Bacillus subtilis) [µg/mL]	MIC (Pseudomonas aeruginosa) [µg/mL]	MIC (Escherichia coli) [µg/mL]	Structure (SMILES)
2.75	25 (≈ 60.9 µM)	> 50	> 50	25 (≈ 60.9 µM)	O=C(NCC/N=C/c1cc(I)ccc1O)c1ccccc1O
16					O=C(NCCCC/N=C/c1cc(Br)ccc1O)c1ccccc1O
112					O=C(NCCCCCC/N=C/c1cc(F)ccc1O)c1ccccc1O
17.1					O=C(NCC/N=C/c1cc(Br)ccc1O)c1ccccc1O
19.2					O=C(NCCCC/N=C/c1cc(F)ccc1O)c1ccccc1O
8.69					O=C(NCC/N=C/c1cc(Cl)ccc1O)c1ccccc1O
29.9					O=C(NCCCCCC/N=C/c1cc(Br)ccc1O)c1ccccc1O
41.9					O=C(NCCC/N=C/c1ccccc1O)c1ccccc1O
65.1					O=C(NCCCCCC/N=C/c1ccccc1O)c1ccccc1O
5.56	1.56 (≈ 4.93 µM)	25 (≈ 79 µM)	1.56 (≈ 4.93 µM)	3.13 (≈ 9.89 µM)	O=C(NCCC/N=C/c1cc(F)ccc1O)c1ccccc1O
56.9					O=C(NCCCCCC/N=C/c1cc(I)ccc1O)c1ccccc1O
3.54	> 50	25 (≈ 58.9 µM)	6.25 (≈ 14.7 µM)	3.13 (≈ 7.38 µM)	O=C(NCCC/N=C/c1cc(I)ccc1O)c1ccccc1O
34.2					O=C(NCC/N=C/c1cc(F)ccc1O)c1ccccc1O
43.4					O=C(NCCCC/N=C/c1ccccc1O)c1ccccc1O
0.875	3.13 (≈ 8.3 µM)	1.56 (≈ 4.14 µM)	3.13 (≈ 8.3 µM)	0.39 (≈ 1.03 µM)	O=C(NCCC/N=C/c1cc(Br)ccc1O)c1ccccc1O
11.1					O=C(NCCCC/N=C/c1cc(I)cc(I)c1O)c1ccccc1O
6.69	25 (≈ 72.1 µM)	25 (≈ 72.1 µM)	12.5 (≈ 36 µM)	> 50	O=C(NCCCC/N=C/c1cc(Cl)ccc1O)c1ccccc1O
26.7					O=C(NCCCCCC/N=C/c1cc(Cl)ccc1O)c1ccccc1O
4.93	> 50	> 50	> 50	25 (≈ 75.1 µM)	O=C(NCCC/N=C/c1cc(Cl)ccc1O)c1ccccc1O
1.48	> 50	1.56 (≈ 3.56 µM)	3.13 (≈ 7.14 µM)	6.25 (≈ 14.3 µM)	O=C(NCCCC/N=C/c1cc(I)ccc1O)c1ccccc1O
